Hits are enriched below; roughly 11% of the tested compounds scored in any of these assays.
M1 antag: antagonists of rat M1 muscarinic receptor. Muscarinic acetylcholine receptor M1 (Rattus norvegicus), P08482. CHO-M1 cells, Fluo-4 calcium, ACh EC80 antagonist mode; hits give low values. B-score at 10 µM. 64,000 tested, 3.4% active. AID 628, 2007;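 active means calcium fluorescence response, raw or row-and-column corrected B-score, differing from the plate sample mean either way at a set confidence level, mostly lower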
S1P3 agonist: human S1P3 receptor agonists, primary screen, cell-based, primary and confirmation, NFAT-BLA reporter | Sphingosine 1-phosphate receptor 3 (Homo sapiens), Q99500 | S1P3 NFAT-BLA reporter cells, agonism, FRET ratio; relative to 1 µM S1P, basal subtracted | activation, % at 4.5 µM | 60,000 tested, 0.1% active;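 active means activation above the screen-wide mean plus 3 SD, cut at about 4.5% in these data, passing the limit was not always enough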
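Benchmarks: high control 1 µM S1P / System: stable CHO line with human S1P3, Gα16, NFAT-BLA reporter / Dosing: single compound concentration, 4.5 µM final / Timing: 4 h compound at 37 °C, 2 h substrate at RT / Measured by: FRET β-lactamase substrate fluorescence, excitation 405 nm, 460/535 nm emission ratio, background-subtracted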
M1 ag: M1 muscarinic receptor agonists, primary screen, CHO-M1 cells, Fluo-4 calcium, agonist mode. Fluo-4 calcium fluorescence; hits give high values. B-score at 10 µM. 64,000 tested, 3% active. AID 626, 2007;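 active means fluorescence rise, raw or as B-score row- and column-corrected plate score, outside the 99.7% band of its plate's samples, either direction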
S1P1 ag-PAM: S1P1 agonists and agonism potentiators, primary screen, cell-based, primary and confirmation screens, CRE-bla reporter. activation, % at 9.5 µM. S1P1 CRE-bla cells, forskolin, beta-lactamase FRET, potentiator mode; S1P1 agonist co-added at EC20, 2 nM; 100% = saturating reference agonist, 0% = basal. 56,000 tested, 0.57% active. Sphingosine 1-phosphate receptor 1 (Homo sapiens), P21453;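 active means activation above a cutoff set at the mean activation of all tested compounds plus 3 SD, cut at about 54% in these data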;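 further: forskolin at 4 µM as EC80 and the EC20 agonist is SEW2871; 100% = SEW2871 at its EC100 plus forskolin at EC80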
D1 mod: D1 CRE-luciferase signal change, two-sided – cell-based, HEK293 D1, dopamine EC30, D1 allosteric modulator project, primary screen; 58,000 tested, 5.9% active; B-score at 10 µM; dopamine EC30 potentiation; actives deviate in either direction; AID 641, 2007;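 active means luminescence count or its row- and column-corrected plate score outside the 99.7% band of the plate's sample wells, on either side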
Target sequence (P21728 whole entry, looked up): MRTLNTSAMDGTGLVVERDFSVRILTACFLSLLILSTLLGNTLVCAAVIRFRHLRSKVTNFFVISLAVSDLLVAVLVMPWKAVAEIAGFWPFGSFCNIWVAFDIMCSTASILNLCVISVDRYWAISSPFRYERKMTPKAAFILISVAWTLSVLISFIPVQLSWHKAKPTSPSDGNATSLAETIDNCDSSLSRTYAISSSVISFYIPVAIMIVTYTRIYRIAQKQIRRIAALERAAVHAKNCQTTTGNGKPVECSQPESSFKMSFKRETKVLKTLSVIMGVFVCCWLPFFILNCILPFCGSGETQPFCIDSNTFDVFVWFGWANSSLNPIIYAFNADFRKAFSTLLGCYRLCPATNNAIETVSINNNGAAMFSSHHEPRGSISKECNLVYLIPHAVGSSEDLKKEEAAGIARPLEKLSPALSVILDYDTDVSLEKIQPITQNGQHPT
M1 antag confirm: rat M1 muscarinic receptor antagonists, confirmation, CHO cells, Fluo-4 calcium, duplicate | 1,700 tested, 43% active | ACh EC80 antagonism; hits give low values | calcium response (max-min fluorescence) at 10 µM | shares compounds with M1 antag;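 active means calcium response below the same-plate mean of wells given acetylcholine alone at its 80%-effect dose, minus 3 SD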;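 further: raw fluorescence intensity difference in arbitrary instrument units and not normalized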
mGluR4 antag: human mGluR4 response to M1 antagonist hits, M1 allosteric modulator project, cell-based, antagonist mode, secondary assay 1. shares compounds with M1 antag. AID 678, 2007. CHO-mGluR4 calcium flux, Fluo-4 fluorescence, glutamate EC80; hits give low values. fluorescence response (max-min) at 10 µM. 1,700 tested, 0.9% active;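 active means fluorescence response below the plate's average for near-maximal glutamate wells, less 3 SD of those wells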;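 further: raw unnormalized fluorescence span taken in the window right after glutamate addition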
Active calls of the source: *; · = no result given.

SMILES | M1 antag | S1P3 agonist | M1 ag | S1P1 ag-PAM | D1 mod | M1 antag confirm | mGluR4 antag
CC1(c2ccc(Cl)cc2Cl)OCC(Cn2ccnc2)O1 (centres undefined) | -0.28 | -1 | -0.83 | 7 | -0.01 | · | ·
CC(=O)N1CCc2cc(Br)cc(S(=O)(=O)NCCCN3CCC(C)CC3)c21 | -3.7* | 0 | 0.28 | 8 | 0.3 | 638 | 238
CCOC(=O)c1n[nH]c2ccccc12 | 0.26 | -2 | 0.95 | 1 | · | · | ·
CCCCn1c(C(C)NC(=O)CCC)nc2ccccc21 (centres undefined) | -4.1* | -1 | 0.63 | -17 | 0.6 | 555 | 228
CN(C)CCCN1C(=O)C(O)=C(C(=O)c2cccs2)C1c1ccccn1 (centres undefined) | 0.25 | -1 | 0.12 | 2 | 0.066 | · | ·
CC(OC(=O)C1CCN(S(=O)(=O)c2ccccc2)CC1)C(=O)Nc1ncc(Cl)cc1Cl (centres undefined) | -1.3* | 1 | -1.7 | 27 | -0.51 | 668 | 250
COc1ccc(N2C(=O)C(Cl)=C(Nc3c(C)n(C)n(-c4ccccc4)c3=O)C2=O)cc1 | -3.8* | -1 | -0.0043 | -12 | -0.084 | 427* | 254
O=C(Nc1ccn(-c2ccccc2)n1)c1ccc(S(=O)(=O)N2CCCCCC2)cc1 | -1.2 | -1 | -0.54 | 36 | -1.9 | · | ·
COC(=O)Nc1nnc(Cc2ccccc2)s1 | -17* | -1 | 0.13 | -1 | 0.4 | 593 | 259
O=C(c1cc2ccccc2oc1=O)N(Cc1ccco1)CC1CCCO1 (centres undefined) | 0.26 | -2 | -0.59 | -8 | 0.15 | · | ·
CCSc1nc2c(c(=O)n(C)c(=O)n2C)n1Cc1ccc(Cl)cc1 | -3.7* | -1 | 0.44 | 8 | 1.7 | 410 | 225
CCCS(=O)(=O)N1CCC(C(=O)N2CCC(Cc3ccccc3)CC2)CC1 | -0.42 | -1 | 0.31 | 1 | -0.022 | · | ·
c1ccc2c(c1)[nH]c1c(N3CCCC3)ncnc12 | -5.4* | 0 | 1 | 25 | -0.97 | 405* | 203
CN1CCc2c(c3ccccc3n2Cc2ccccc2)C1 | -3.9* | -1 | -0.61 | 2 | · | 231* | 251
O=C(c1ccco1)N1CCN(C(=O)C2CCCc3c2[nH]c2ccc(Cl)cc32)CC1 (centres undefined) | -0.76 | -1 | 0.23 | 23 | 0.22 | · | ·
O=C(NCCN1CCCCCC1)C1CCN(S(=O)(=O)N2CCOCC2)CC1 | -5.2* | 0 | -0.086 | 9 | -1.3 | 608 | 239
CN(CC(=O)Nc1ccc(C#N)cc1)Cc1ccc(Cl)cc1 | 0.1 | 1 | -0.89 | 17 | 0.47 | · | ·
Cc1ccc2c(CN3CCN(Cc4ccc5c(c4)OCO5)CC3)cc(=O)oc2c1C | -2.3* | -1 | 0.13 | -8 | -0.28 | 475* | 256
COc1ccccc1C(=O)Nc1cc(-c2nn3c(C)nnc3s2)ccc1C | 0.081 | 0 | 0.72 | -21 | 1.6 | · | ·
CCC1CCCCN1S(=O)(=O)c1ccc(C(=O)Nc2nnc(-c3ccccc3Cl)o2)cc1 (centres undefined) | -0.11 | -2 | 0.061 | 34 | -1.5 | · | ·
O=C(c1ccc2c3c(cccc13)CC2)N1CCN(c2ncccn2)CC1 | 0.21 | 0 | 1.3 | · | -0.016 | · | ·
COC(=O)[C@H](C)NC(=O)NCc1ccco1 | -4.3* | -2 | -0.23 | -6 | 0.93 | 680 | 260
O=C(NCC1CCCO1)c1c(O)c2c([nH]c1=O)CCCC2 (centres undefined) | -3.6* | 0 | 0.28 | -2 | 1.2 | 555 | 245
Cc1ccc(NC(=O)COC(=O)C2CC2C)c(S(=O)(=O)N2CCCCC2)c1 (centres undefined) | -2.8* | 0 | -0.44 | -39 | -0.66 | 645 | 233
CCOC(=O)/C(C#N)=C(\N)C(C)C(=O)Nc1ccccn1 (centres undefined) | -0.025 | -1 | 0.44 | -21 | 0.3 | · | ·
SMILES | M1 antag | S1P3 agonist | M1 ag | S1P1 ag-PAM | D1 mod | M1 antag confirm | mGluR4 antag
CCOC(=O)c1oc2cccc(OCC(O)CNC(C)C)c2c1C (centres undefined) | 1 | 1 | -0.0085 | -18 | 1.6 | · | ·
CCOCCCNc1nc(=S)[nH]c2cc(OC)c(OC)cc12 | -2.9* | -1 | -0.34 | -6 | -0.69 | 550 | 206
Nn1c(-c2ccccn2)nnc1-c1ccccn1 | -3.1* | 0 | 0.62 | -2 | -0.23 | 683 | 231
CCOC(=O)N1CCC(NS(=O)(=O)c2ccc3c(c2)C(C)(C)C(=O)N3C)CC1 | -17* | -1 | 0.46 | -39 | -0.23 | 579 | 240
Cc1cc(C)nc(-n2nc(C)cc2Nc2ccccc2)n1 | -0.28 | 0 | -0.17 | 4 | 0.27 | · | ·
Cc1ccc2[nH]c(=O)c(CN(CCN3CCOCC3)C(=O)Nc3ccccc3F)cc2c1 | -0.51 | 0 | -1 | -18 | -0.92 | · | ·
CC(=O)Nc1c2c(nn1-c1ccc(C)cc1C)CSC2 | -1.9* | 0 | -0.31 | -19 | -1.4 | 641 | 259
CCN(CC)C(=O)Cn1nc(-c2ccccc2O)nc1SCC(=O)Nc1ccc(OC)cc1 | -0.49 | 1 | -0.96 | -13 | 0.043 | · | ·
NS(=O)(=O)c1ccc(CCNC(=O)COC(=O)C2CCCN2C(=O)c2cccs2)cc1 (centres undefined) | -0.83 | 2 | -0.83 | 8 | -0.5 | · | ·
COc1cc(Nc2cc(C)nc3ncnn23)cc(OC)c1 | -0.8 | 1 | 1.4 | -13 | 0.018 | · | ·
O=C(CSc1nc2c(c(=O)n1-c1ccc(Cl)cc1)SCC2)Nc1ccc2c(c1)OCCO2 | 0.075 | -2 | 0.31 | 17 | 0.09 | · | ·
COc1ccc(-c2noc(Cc3ccccc3OC)n2)cc1 | -0.39 | 1 | -0.012 | -3 | 1.3 | · | ·
CC(C)Cn1cc(C(=O)N2CCN(c3ccccn3)CC2)c2c3ccccc3n(C)c2c1=O | -0.48 | 0 | 2.1 | 3 | -0.15 | · | ·
COc1ccc(CCN2C(=O)CC(Sc3ncccc3C(=O)O)C2=O)cc1OC (centres undefined) | -2.4* | · | 0.37 | · | 0.23 | 716 | 180
Cc1c(C(=O)OCCN2CCCCC2)oc2ccccc12 | -10* | 0 | 0.61 | -12 | -0.05 | 13* | 226
O=C1CS/C(=N\C(=O)N2c3ccccc3Sc3ccccc32)N1 | -0.076 | -1 | 0.016 | -7 | -2.1 | · | ·

Bioassay records deposited in PubChem BioAssay by several laboratories.
